The values below come from the EternaBench riboswitch data.

This series relates to MS2 coat protein. Nature of the series: apparent Kd, MS2 coat protein; higher = weaker binding; RNA-MaP array; FMN 200 µM where present. In outline:
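Designs were transcribed by stalled E. coli RNA polymerase on Illumina sequencing-chip clusters. They were titrated with SNAP-549-labelled MS2 coat protein from 0.7 or 1.5 nM, doubling to 3 µM, without and then with constant ligand. Buffer: 100 mM Tris-HCl pH 7.5, 80 mM KCl, 4 mM MgCl2, BSA, DTT, yeast tRNA, Tween-20. Green signal was normalised to red-channel RNA signal and control-cluster median Fmax. Apparent Kd is the median of filtered per-cluster binding-curve fits.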

Where [1] appears, read: designed as: OFF switch for flavin mononucleotide, no ligand.
Setting [2] is: ligand present: flavin mononucleotide, designed as: OFF switch for flavin mononucleotide.
The mark [3] stands for this setting: designed as: ON switch for flavin mononucleotide, no ligand.
Where [4] appears, read: ligand present: flavin mononucleotide, designed as: ON switch for flavin mononucleotide.

With “UGUCGGAGCAGAGGAUAUAUACAUGAGGAUCACCCAUGUAAAUGGAAUAGCUGGAAACAGCAAGUAUAGAAGGCUGCUCCGACA”, the “apparent Kd” value was 37.4 nM under setting [1] and 112 nM under setting [2].

On to “AUACAUACAAAGUUACAUGAGGAUCACCCAUGUUUAUUGGGAAGAAGGGUAACAUUAUUAGAUGUAUAGGAUAUUUCACAAUUG”, for which the “apparent Kd” value worked out at 537 nM under setting [3] and 275 nM under setting [4].

With “GCAUGCUCCGAGGAUAUCGAAGCUAAUUAUGCACGAGAAGGCGGAACAUGAGGAUCACCCAUGUGAUGCCUAAA”, the “apparent Kd” value under setting [2] came out at 29.4 nM.

For the sequence “UUAAAUCAUGUAGGAUAUGCAUGGCGAAGCUACGCAGAAGGACAUGAGGAUCACCCAUGUUCUAGCUACCGAGUUCGGUGGCAA”, the “apparent Kd” value is 20.2 nM under setting [1] and 83.8 nM under setting [2].

With “UGUAUGGACAGAGGAUAUACGGAUAGGAUCUACUAUCCUCCUUAAAUAACAUGAGGAUCACCCAUGUAGAAGGCUGUCCAUACU”, the “apparent Kd” value was 18.6 nM under setting [1] and 43.5 nM under setting [2].

Turning to “ACAGUCACAAUAACUUGUGGGCGUGAGGAUAUAUAUGGCUCGGAGCGGACAUGAGGAUCACCCAUGUAGAAGGCACGAACUAAU”, the “apparent Kd” value runs as follows: under setting [1], 6.1 nM; under setting [2], 8.54 nM.

Take “AGUGUGAGGCAGGAUAUGCUAUAUGUUCGUAAUGCAGAAGGGUCUACAUGAGGAUCACCCAUGUGUGCGGUUGA”: the “apparent Kd” value under setting [1] turned out to be 183 nM and the “apparent Kd” value under setting [2] is 523 nM.

For the sequence “AAGAGACAUCAGAAGGGAACCCAAACGCGCGGUUCAGGAUAUGAGAUCUUAUGUAGUUCGACAUGAGGAUCACCCAUGUCCGCG”, the “apparent Kd” value turned out to be 101 nM under setting [3] and 8.22 nM under setting [4].

Consider “GGAUGACAAAGUCAUCCUUAACGAACAUGAGGAUCACCCAUGUAGGAUAUGCUACUCAAAGAGUAGCAGAAGGACAUGUGUCUU”, for which the “apparent Kd” value worked out at 31.1 nM under setting [1] and 159 nM under setting [2].

On to “UCAUUUUUACAAGGAUAUCAAUAUAAUAUAAUAGCUACAUGAGGAUCACCCAUGUUUUAGCGUGGUGAGAAGGUGUAUUGUCGG”, for which the “apparent Kd” value was found to be 89.5 nM under setting [3] and 63 nM under setting [4].

“AAAUUGGUAGAGGAUAUCGGAUAGGAUUUACUGCGAGAAGGCUGCACAUGAGGAUCACCCAUGUUCUGUUGCGA”: the “apparent Kd” value under setting [1] turned out to be 25.1 nM and the “apparent Kd” value under setting [2] was 26 nM.

Take “CGCUGUCAUGCAGGAUAUGCAUUGGUUUACAAUGCAGAAGGGCGAUUACAUGAGGAUCACCCAUGUGUAGACAGUGAAGAAGAG”: the “apparent Kd” value was 157 nM under setting [3] and 12.9 nM under setting [4].

As for “UGAUGAGGUUAGAAGGUACAGAGUAGUGGACCAAACAUGAGGAUCACCCAUGUCAUGGGAGGGAGUAAGGAUAUAAAGUUGUAG”, the “apparent Kd” value reads like this: under setting [1], 63.7 nM; under setting [2], 51.2 nM.

Regarding “GUUAAUUAGUGAGGAUAUACAGUAUUUAAUACUGUAGAAGGCACAAUCCUCAAGACAUGAGGAUCACCCAUGUGAUAAUAAGAU”, the “apparent Kd” value under setting [1] amounted to 54.4 nM and the “apparent Kd” value under setting [2] amounted to 203 nM.

In the case of “AAUUAACAUGAGGAUCACCCAUGUGAGGAUAUGGUAUUAUUUGGACAGUUAUGAUAUACCAGAAGGCACAUAUA”, the “apparent Kd” value was found to be 63.4 nM under setting [1] and 108 nM under setting [2].

Take “CCUGGCACAUAGAAGGGUACAUGGCCUCUGCUACAUGAGGAUCACCCAUGUGCAGGAUAUGUGUGCCAGACUAUGCCGGUGUAA”: the “apparent Kd” value was 20.2 nM under setting [1] and 16.1 nM under setting [2].

For the sequence “CGAUGUUAUGUCAGGAUAUGCGUUGCGAAAGCAAUGUAGAAGGGACAUGAGGAUCACCCAUGUGCUAACCAUCG”, the “apparent Kd” value is 18.7 nM under setting [1] and 51.1 nM under setting [2].

In the case of “AGCUACGUUUCGUAGCAGCUAGGUGAGGAUAUCCUUAUACAUGAGGAUCACCCAUGUUAGCCAUGGGAGAAGGCGCCUAGAAAG”, the “apparent Kd” value under setting [3] came to 328 nM and the “apparent Kd” value under setting [4] was 24.8 nM.

As for “AAGAUGCGGGUAGGAUAUGGGAAUUAAUAAAGACCAGAAGGACUGGUCACACAACAUGAGGAUCACCCAUGUGUGUGUAGUGAA”, the “apparent Kd” value stood at 12.4 nM under setting [1] and 10.9 nM under setting [2].

As for “AGUUAAUAUCGAGGAUAUGUCUAGACACAUGAGGAUCACCCAUGUAUGUGUAUAGAAGGCGAUAUUAACAGCAUGUUACAUGCA”, the “apparent Kd” value under setting [3] turned out to be 40.2 nM and the “apparent Kd” value under setting [4] came to 16.7 nM.

On to “AUGGAUAUCACAGGAUAUGCUAUGGAUACCAUAGCAGAAGGGUGAUCCAUCCUAUGUAAAUACAUGAGGAUCACCCAUGUGUCC”, for which the “apparent Kd” value is 50 nM under setting [3] and 35.7 nM under setting [4].

“UUAUACAUUCGAGGAUAUCGGAGAGAAAUCAUUCGAGAAGGCGAUUCAUGAUGUAUUAUCCUGGACAUGAGGAUCACCCAUGUA”: the “apparent Kd” value under setting [3] stood at 79.7 nM and the “apparent Kd” value under setting [4] came out at 68.5 nM.

Consider “UGGUUCAUGGGAGGAUAUCCUCAAGAACAUGAGGAUCACCCAUGUAAUUAUAAGCCGAAAGGCAUGGAGAAGGCCCAUGAACCU”, for which the “apparent Kd” value was found to be 67.5 nM under setting [3] and 16.9 nM under setting [4].

Turning to “AAACCACAUGAGGAUCACCCAUGUCAAGAGAGACUAGGAUAUCUGAAUUAAUUAAAUUAAGGAGAAGGAGUGAAAA”, the “apparent Kd” value is, setting by setting: under setting [3], 121 nM; under setting [4], 64.8 nM.

Turning to “AAAAAGUCAGGAUAUCGUAGAAAAAUAUAAAUAAGAAAGUACGAGAAGGGACAUGAGGAUCACCCAUGUAAAAA”, the “apparent Kd” value reads like this: under setting [1], 33.1 nM; under setting [2], 36.9 nM.

In the case of “AAAGCAAUGUCAUGCUCACCGGACAGAAGGCAAUGUGGGCAGCCCGACAUGAGGAUCACCCAUGUUGAGGAUAUGUCCCGUCCU”, the “apparent Kd” value under setting [1] came out at 2.53 nM and the “apparent Kd” value under setting [2] was found to be 2.54 nM.

Take “ACAUGAGACUUAGGAUAUGUUGUACCUACAUGUGACAUGAGGAUCACCCAUGUGGUAAGUAUGACACAGAAGGAAGAGAUAUGU”: the “apparent Kd” value by setting is: under setting [3], 21.4 nM; under setting [4], 19.9 nM.

With “AGCAGACGAGGAUAUAGAUUUAAGUACAUGAGGAUCACCCAUGUACACAUGUAUUUAGAUUUAGAAGGCGUCUGCU”, the “apparent Kd” value was found to be 666 nM under setting [1] and 664 nM under setting [2].

Regarding “GGGCAUAAUACAUGAGGAUCACCCAUGUCAGAAAGGGUAAUCAGAAGGUACUAUUAGAGAAAGAGUAAGGAUAUGAAUAUGCCC”, the “apparent Kd” value reads like this: under setting [3], 973 nM; under setting [4], 103 nM.

As for “ACAAGAUCAGGAUAUACAUGAGGAUCACCCAUGUAUUUCAAAAAGGGACUUUCUUAAUGUAGAAGGGAUCUUGU”, the “apparent Kd” value by setting is: under setting [1], 22.5 nM; under setting [2], 94.4 nM.

For “GAAAAACAUGAGGAUCACCCAUGUGUAAACAAGGGAGGAUAUACAAAGACGUAAGUCAAAGUAGAAGGCCUAAAAG”, the “apparent Kd” value under setting [3] is 25 nM and the “apparent Kd” value under setting [4] was determined as 9.6 nM.

With “GGAUAGGACAGAGGAUAUACGUGCUAGAGAUACUAGCAAAAUCUCCUCACAUGAGGAUCACCCAUGUAGAAGGCUGUCCUAUCG”, the “apparent Kd” value under setting [1] was 9.85 nM and the “apparent Kd” value under setting [2] stood at 201 nM.

Consider “AAAUCAGUAGGAUAUACGAUUUUGUACUAGACAGAGGAACCACAUGAGGAUCACCCAUGUAGAAGGACUAGAUA”, for which the “apparent Kd” value under setting [1] is 16.4 nM and the “apparent Kd” value under setting [2] worked out at 13.9 nM.

Regarding “GCCCGCCUAGCAGGAUAUACAGGUUGGCGGACAUGAGGAUCACCCAUGUAAGGCUACAUACACUUGUAGAAGGGUUGGGUGUCC”, the “apparent Kd” value by setting is: under setting [3], 93.4 nM; under setting [4], 33.7 nM.

Turning to “AAUAAGCAAGGAUAUACGACGCAGAGCGUCAGUGGGCGAUGACAUGAGGAUCACCCAUGUAGAAGGUGCACAUC”, the “apparent Kd” value is, setting by setting: under setting [1], 93.9 nM; under setting [2], 208 nM.

Regarding “AACAGGACAGGAUAUACAUGAGGAUCACCCAUGUAGGAAACAAGCAGAGUACCAAAAAGUAGAAGGGUCAUGGA”, the “apparent Kd” value reads like this: under setting [1], 60.2 nM; under setting [2], 79.5 nM.

For “CCGCAAAUGCAGGAUAUCGUAUCGGAUACGAUACGAGAAGGGCAUACAUGAGGAUCACCCAUGUGUCCUAGCGG”, the “apparent Kd” value is, setting by setting: under setting [1], 16.6 nM; under setting [2], 35.2 nM.

As to “UGUCCAUAGCAGAAGGACAUGAGGAUCACCCAUGUAAUCAUACAAAUACAUGUAGGAUAUGCUAUGGACUAAGAGCGAAAGCUC”, the “apparent Kd” value reads like this: under setting [1], 8.28 nM; under setting [2], 19.1 nM.

As to “GAAUGUUGGCUAGGAUAUGCAUUUUGAGAGGUAGCAGAAGGAGCGCACAUGAGGAUCACCCAUGUUAGCAUUGGGCGUCUCUCA”, the “apparent Kd” value was determined as 5.76 nM under setting [1] and 16.3 nM under setting [2].

On to “UAUUACCUAGGAUAUACAUGAGGAUCACCCAUGUCACGGGUCAACUUGUCCUAUGCGUGUAGAAGGAGGGACCC”, for which the “apparent Kd” value by setting is: under setting [1], 19.8 nM; under setting [2], 21.3 nM.

For the sequence “GGGCCGUAGUAGAAGGGAUAUACGAUAGGUAUAUCAGGAUAUACAUGAGGAUCACCCAUGUUCUUACAGUGAUAGUCCUCCCUA”, the “apparent Kd” value by setting is: under setting [1], 28.4 nM; under setting [2], 65.8 nM.

For the sequence “AGCUGUGGCAGAGGAUAUACAAUCCUAAUCCAUUGCAAAUAGCGAUGGACAUGAGGAUCACCCAUGUAGAAGGCUGUCUCAGCA”, the “apparent Kd” value under setting [1] was 297 nM and the “apparent Kd” value under setting [2] was 65.2 nM.

For “AAGAAAUGGGAGUGAUUUGGUUCCGAGGAUAUAGGCAUCGGUACAUGAGGAUCACCCAUGUUCGACUAGAAGGCGGACGGGUCC”, the “apparent Kd” value is, setting by setting: under setting [3], 169 nM; under setting [4], 20.4 nM.

On to “UGAAUCAUGCCAUGCGCUGACAUGAGGAUCACCCAUGUGUACAAGGAUAUGUUGGUCGACGAUCGGCAGAAGGUGUAAUGGGAU”, for which the “apparent Kd” value came out at 319 nM under setting [1] and 764 nM under setting [2].

Consider “GUCAGCUCGUGAGGAUAUACAAUACUGCUUCGGCAGUGUAUUAAGAUCACAUGAGGAUCACCCAUGUAGAAGGCACGAGCUGAU”, for which the “apparent Kd” value by setting is: under setting [1], 7.88 nM; under setting [2], 60.4 nM.

Consider “GCGUAUUAGGUGUAGCUAGUCAUUCAAGAAGGGUGAAGAACAUGAGGAUCACCCAUGUUGUUUUUACAGGAUAUUGAUAUACGC”, for which the “apparent Kd” value under setting [3] came out at 68 nM and the “apparent Kd” value under setting [4] turned out to be 8.52 nM.

Consider “GACUGCCGAGGAUAUACAUGAGGAUCACCCAUGUGCUUCAGCAUUUUUUAAUGCAUGGGUAGAAGGCGGUAGUU”, for which the “apparent Kd” value under setting [1] turned out to be 35.4 nM and the “apparent Kd” value under setting [2] is 60.7 nM.

For the sequence “GUAGUACAUGAGGAUCACCCAUGUGUGGGCGCAUGAGGAUAUGUCCGUACCUGGCGUACGAUAGAAGGCAUGGUGC”, the “apparent Kd” value by setting is: under setting [3], 52.8 nM; under setting [4], 29.3 nM.
